# Results of several laboratories.
# Protocols differ between the studies behind these lines.
# Target: Mitogen-activated protein kinase kinase kinase 2 (MAP3K2, Homo sapiens, UniProt Q9Y2U5)
# Residues used in one study (Q9Y2U5 1-619): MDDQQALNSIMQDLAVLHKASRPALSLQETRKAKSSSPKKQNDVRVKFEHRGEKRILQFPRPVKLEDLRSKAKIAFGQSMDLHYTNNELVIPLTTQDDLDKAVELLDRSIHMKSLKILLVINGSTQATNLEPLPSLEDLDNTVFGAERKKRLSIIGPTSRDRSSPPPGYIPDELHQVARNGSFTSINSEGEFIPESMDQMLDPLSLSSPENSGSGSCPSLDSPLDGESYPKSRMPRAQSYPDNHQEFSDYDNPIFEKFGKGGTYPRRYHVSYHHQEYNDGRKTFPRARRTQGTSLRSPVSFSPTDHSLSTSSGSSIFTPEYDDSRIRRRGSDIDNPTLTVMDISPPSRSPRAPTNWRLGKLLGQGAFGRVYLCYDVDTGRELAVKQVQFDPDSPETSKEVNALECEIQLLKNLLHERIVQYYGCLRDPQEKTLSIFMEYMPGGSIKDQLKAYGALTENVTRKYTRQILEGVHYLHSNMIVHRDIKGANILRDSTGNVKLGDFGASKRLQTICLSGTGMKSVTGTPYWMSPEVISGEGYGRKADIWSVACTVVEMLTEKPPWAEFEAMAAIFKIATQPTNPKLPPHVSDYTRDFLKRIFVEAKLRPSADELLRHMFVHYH
Structure (SMILES),observed,mode,method,cell line,tested at,quantity,value
Cc1c(C(=O)O)cc(-c2ccc(C3CCNCC3)cc2)c2ccc(-c3ccc(C(F)(F)F)cc3)cc12,binding,,competition with immobilised ligand,,1 µM,remaining binding,100%
Cc1ccc(C(=O)NCc2ccsc2)cc1C#Cc1cn(C(C)C)c2ncnc(N)c12,enzyme activity,inhibitor,,,1 µM,activity vs control,61%
O=c1nc(-c2ccccn2)sc2ccccc12,binding,,competition with immobilised ligand,,1 µM,remaining binding,92%
Cc1cc(NC(=O)c2cccc3cc(-c4cccc5[nH]nc(N)c45)ccc23)ccc1F,enzyme activity,inhibitor,,,0.1 µM,activity vs control,100%
Cc1ccc(C(=O)Nc2ccc(CN3CCN(C)CC3)c(C(F)(F)F)c2)cc1C#Cc1cnc2cccnn12,enzyme activity,inhibitor,,,23.5 nM,remaining activity,55%
COc1cc(Cl)c(C(=O)N[C@@H](CN[C@H]2CC[C@@H](N)CC2)Cc2ccc(C#N)cc2)cc1-c1ccc(CN[C@H](C)c2ccc(C)cc2)o1,enzyme activity,inhibitor,,,1 µM,remaining activity,110%
N#CCCc1ccc2c(c1)-c1[nH]c3ccc([N+](=O)[O-])cc3c1CC(=O)N2,cell-free assay,,,,0.5 µM,remaining signal,61.5%
Cc1nc(C2CCN(C(=O)c3ccc(OC(F)(F)F)cc3N)CC2)c2ncc(N3CCN(C)CC3)cc2n1,cell-free assay,,competition with immobilised ligand,,1 µM,remaining binding,100%
CCN(CC)CCNC(=O)c1c(C)[nH]c(/C=C2\C(=O)Nc3ccc(F)cc32)c1C,cell-free assay,,,,0.5 µM,remaining signal,51.9%
CCN1CCN(Cc2ccc(NC(=O)c3ccc(C)c(/C=C/c4cnc5[nH]ccc5c4OC)c3)cc2C(F)(F)F)CC1,target engagement in cells,inhibitor,chemoproteomics,A-375,0.5 µM,inhibition,-0.738%
O=C1Nc2ccc(Cl)cc2C1=Cc1cc(Cl)c(O)c(Cl)c1,cell-free assay,,,,0.5 µM,remaining signal,95.7%
CN([C@@H]1CCc2c(CC(=O)O)c3ccccc3n2C1)S(=O)(=O)c1ccc(F)cc1,cell-free assay,,competition with immobilised ligand,,1 µM,remaining binding,100%
Cc1sc(C(=O)NC2COC2)cc1-n1cc(NC(=O)Nc2c(F)cccc2Cl)cn1,enzyme activity,inhibitor,,,10 µM,remaining activity,88.1%
CC(C)(C)c1nc(-c2cccc(NS(=O)(=O)c3c(F)cccc3F)c2F)c(-c2ccnc(N)n2)s1,enzyme activity,inhibitor,radiometric,,1 µM,remaining activity,57%
